Experimental data gathered from unrelated publications.
Target: cGMP-dependent protein kinase 2 (PRKG2, Homo sapiens, UniProt Q13237)
Residues used in one study (Q13237 1-762): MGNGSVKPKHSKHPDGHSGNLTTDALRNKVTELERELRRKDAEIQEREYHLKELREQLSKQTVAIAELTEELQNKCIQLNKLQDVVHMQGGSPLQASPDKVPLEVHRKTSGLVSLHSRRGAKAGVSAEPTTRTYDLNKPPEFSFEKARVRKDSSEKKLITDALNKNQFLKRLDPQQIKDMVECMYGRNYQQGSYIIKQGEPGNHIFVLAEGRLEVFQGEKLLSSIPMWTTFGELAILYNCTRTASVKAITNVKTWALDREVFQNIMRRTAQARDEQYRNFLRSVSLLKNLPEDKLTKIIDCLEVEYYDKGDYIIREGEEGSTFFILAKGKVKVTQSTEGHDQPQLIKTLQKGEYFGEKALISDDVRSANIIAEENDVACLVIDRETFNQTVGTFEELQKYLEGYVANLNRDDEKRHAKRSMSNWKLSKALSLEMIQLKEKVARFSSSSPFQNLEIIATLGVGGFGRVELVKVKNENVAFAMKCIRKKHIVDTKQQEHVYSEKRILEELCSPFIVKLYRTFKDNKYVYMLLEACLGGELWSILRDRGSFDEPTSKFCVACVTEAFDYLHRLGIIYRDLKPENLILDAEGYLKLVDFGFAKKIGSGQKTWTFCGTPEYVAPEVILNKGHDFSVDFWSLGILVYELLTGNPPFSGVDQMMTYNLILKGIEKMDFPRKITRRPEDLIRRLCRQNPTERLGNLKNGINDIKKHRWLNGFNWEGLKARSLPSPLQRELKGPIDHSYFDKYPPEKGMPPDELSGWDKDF

CC(C)(C)c1cc(C=C(C#N)C#N)cc(Br)c1O — remaining activity (enzyme activity, inhibitor; 0.5 µM): 87.6%
Cc1nn(C)cc1-c1nc2c(N3CCN(Cc4ccc(Cl)cc4)CC3)c(Cl)cnc2[nH]1 — remaining binding (binding, competition with immobilised ligand; 1 µM): 92%
Cn1cc(-c2cc(F)cc(N3CCn4c(cc5c4CCCC5)C3=O)c2CO)cc(Nc2ccc(N3CCN(C4COC4)CC3)cn2)c1=O — inhibition (enzyme activity, inhibitor; 0.1 µM): 11%
Nc1ncc(-c2nc(N3CCOCC3)nc(N3CCOCC3)n2)c(C(F)F)n1 — remaining binding (binding, competition with immobilised ligand; 10 µM): 90%
O=c1[nH]c2ccccc2n1C1CCN(Cc2ccc(-c3[nH]c4cc5ncnc5cc4nc3-c3ccccc3)cc2)CC1 — remaining signal (cell-free assay; 0.5 µM): 96.8%
Cn1cncc1[C@](O)(COc1ccc(C#N)cc1-c1ccc(OC(F)(F)F)cc1)c1ccc(C#N)cc1 — remaining binding (cell-free assay, competition with immobilised ligand; 1 µM): 100%
COc1ncccc1-c1cnn2ccc(N3CCN(C(=O)OC(C)C)CC3)nc12 — remaining binding (binding, competition with immobilised ligand; 1 µM): 88%
Cn1cc(-c2cccc(N3CCc4c(sc5c4CC(C)(C)C5)C3=O)c2CO)cc(Nc2ccncn2)c1=O — inhibition (enzyme activity, inhibitor; 1 µM): 2%
N#CC1(c2ccccn2)CCN(Cc2cc(C(=O)O)c(=O)n3ccccc23)CC1 — remaining binding (cell-free assay, competition with immobilised ligand; 1 µM): 95%
